Measured values gathered from unrelated publications.
Each line is one published result; the experiments were not run side by side.
Matrix: plasma

CO[C@H]1CC[C@H](N2C(=O)CNc3ncc(-c4ccc(C(C)(C)O)nc4)nc32)CC1 — half-life (human; oral; 7.5 mg; patients): 7.68 h
O=C(Nc1c(Cl)cncc1Cl)c1ccc(OC(F)F)c(OCC2CC2)c1 — half-life (human; oral; 0.5 mg; single dose): 19.9 h
CCOc1cc([C@@H](CS(C)(=O)=O)N2C(=O)c3cccc(NC(C)=O)c3C2=O)ccc1OC — half-life (human; oral; 30 mg; single dose, healthy volunteers): 8.08 h
COc1cc(C(=O)NC2CCN(C)CC2)c(F)cc1Nc1ncc(C(F)(F)F)c(Oc2cccc3c2C(=O)N(C)C3)n1 — half-life (human; oral; 200 mg; multiple doses, once daily, patients): 20.4 h
Nc1cc(C(F)(F)F)c(-c2cc(N3CCOCC3)nc(N3CCOCC3)n2)cn1 — half-life (human; oral; 25 mg/day; patients): 36.8 h
CC(C)(O)c1ccccc1-c1ccc2[nH]c(/C=C/c3ccc(C(F)(F)F)cc3)nc2c1 — half-life (male human; oral; 2 mg; single dose, fasted, healthy volunteers): 47.8 h
CC(C)(Sc1ccncc1-c1ccc(C#N)c2ccccc12)C(=O)O — half-life (male human; oral; 5 mg; single dose, fed, healthy volunteers): 12.7 h
Cc1cc(Nc2ncc(Cl)c(Nc3ccccc3S(=O)(=O)C(C)C)n2)c2c(c1C1CCN(C)CC1)C[C@@H](C)O2 — half-life (human; oral; 160 mg; single dose, fed): 34.7 h
CC(=O)Oc1ccccc1C(=O)O — half-life (human; oral; 650 mg; healthy volunteers): 0.53 h
CCNCCCNC/C=C\CNCCCNCC — half-life (human; intravenous; 100 mg; patients, infusion): 0.19 h
COc1ccc(Oc2cc(N(C)CCOc3ccc(CC4SC(=O)NC4=O)cc3)ncn2)cc1 (centres unmarked) — half-life (male human; oral; 0.5 mg; multiple doses, once daily, steady state): 7.06 h
COc1ccc([C@@H]2CN(C(=O)[C@@H](O)CO)C[C@@]2(C)[C@@H](C)O)cc1OC1CN(c2ccc(C)cn2)C1 — half-life (human; oral; 1.5 mg; single dose, healthy volunteers): 13.5 h
CC(C)n1cc(C#N)c2cc(-n3cc(C(=O)O)cn3)ccc21 — half-life (human; oral; 100 mg; single dose, fasted, healthy volunteers): 6.6 h
C/C(=C\c1csc(C)n1)[C@@H]1C[C@@H]2O[C@]2(C)CCC[C@H](C)[C@H](O)[C@@H](C)C(=O)C(C)(C)[C@@H](O)CC(=O)N1 — half-life (human; intravenous; 20 mg/m²; patients): 62.2 h
C#C[C@]1(COP(=O)(O)OP(=O)(O)OP(=O)(O)O)O[C@@H](n2cnc3c(N)nc(F)nc32)C[C@@H]1O — half-life (human; oral; 15 mg; single dose): 161 h
CS(=O)(=O)CCC#N — half-life (human; oral; 300 mg; multiple doses, once daily): 21.3 h
c1cnc2ccc(Nc3nc(NC4CC4)c4nc[nH]c4n3)cc2c1 — half-life (human; oral; 100 mg/m²; patients): 3.6 h
CC(C)(C)OC[C@@H]1C(=O)NCCN1C(=O)C[C@H](N)Cc1cc(F)c(F)cc1F — half-life (male human; oral; 5 mg; multiple doses, steady state, healthy volunteers): 24.7 h
CC(C)[C@](O)(c1ccc2cc(OC(F)F)c(OC(F)F)cc2c1)c1c[nH]nn1 — half-life (female human; oral; 450 mg; single dose): 6.4 h
Cc1nc(-c2cn3c(n2)-c2ccc(-c4cnn(C(C)(C)C(N)=O)c4)cc2OCC3)n(C(C)C)n1 — half-life (human; oral; 2 mg; patients): 28.1 h
NS(=O)(=O)NCCNc1nonc1C(=NO)Nc1ccc(F)c(Br)c1 — half-life (human; oral; 300 mg; multiple doses, twice daily, steady state, patients): 3.9 h
O=c1c(O)c(-c2ccc(O)c(O)c2)oc2cc(O)cc(O)c12 — half-life (human; oral; 500 mg; single dose, fasted, healthy volunteers): 6.26 h
CC(C)(O)c1cc(Nc2cc(Oc3cn(C4CC4)nc3C3CCOCC3)ccn2)ccn1 — half-life (human; oral; patients): 6.7 h
CN(C)Cc1ccc(S(=O)(=O)n2ccc(/C=C/C(=O)NO)c2)cc1 — half-life (human; oral; patients): ~4 h
COCCOc1cnc2ccn([C@H](C)c3nnc4c(F)cc(-c5cnn(C)c5)cn34)c(=O)c2c1 — half-life (human; oral; 50 mg; multiple doses, once daily, patients): 15.3 h
O=C(/C=C/c1cccc(S(=O)(=O)Nc2ccccc2)c1)NO — half-life (human; intravenous; 2000 mg/m²; patients): 1.42 h
CCOc1cc2ncc(C#N)c(Nc3ccc(OCc4ccccn4)c(Cl)c3)c2cc1NC(=O)/C=C/[C@H]1CCCN1C — half-life (human; oral; 80 mg; single dose): 12.9 h
C[C@@H](Nc1cc(F)cc(F)c1)c1cc(C(=O)N(C)C)cc2c(=O)cc(N3CCOCC3)oc12 — half-life (human; oral; 60 mg; patients): 5.2 h
Cn1cc(-c2ccc(S(=O)(=O)[C@@H]3C[C@@H](C(=O)NC4(C#N)CC4)N(C(=O)C4(C(F)(F)F)CC4)C3)c(C(F)(F)F)c2)cn1 — half-life (human; oral; 1 mg; single dose, fasted, healthy volunteers): 5.47 h
CO[C@H]1/C=C\C=C(/C)C(=O)NC2=CC(=O)C(NCCN(C)C)=C(C[C@@H](C)C[C@H](OC)[C@H](O)[C@@H](C)/C=C(\C)[C@@H]1OC(N)=O)C2=O — half-life (human; intravenous; 12 mg/m²; patients, infusion): 14.1 h
C[C@@H](c1ccc2nccn2c1)n1nnc2ncc(-c3cnn(C)c3)nc21 — half-life (human; oral; 200 mg): 4.2 h
CO[C@@H]1[C@H](OC(=O)N2CC(CCN3CCOCC3)C2)CC[C@]2(CO2)[C@H]1[C@@]1(C)O[C@@H]1CC=C(C)C — half-life (human; subcutaneous; 0.2 mg; single dose, healthy volunteers): 0.49 h
